# Molecular target: T1, NaLdpA (Novosphingobium aromaticivorans, UniProt Q2G4I2)
# T1 sequence (Q2G4I2 1-243): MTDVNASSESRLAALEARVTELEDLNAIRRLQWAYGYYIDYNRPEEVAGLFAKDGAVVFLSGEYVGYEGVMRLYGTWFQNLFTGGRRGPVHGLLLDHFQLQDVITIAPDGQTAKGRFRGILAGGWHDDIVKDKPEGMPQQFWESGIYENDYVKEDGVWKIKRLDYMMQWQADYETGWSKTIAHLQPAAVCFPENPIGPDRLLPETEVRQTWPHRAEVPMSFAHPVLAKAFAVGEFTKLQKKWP
# Experiment: spectrophotometric lignostilbene production, product inhibition
# Type: biochemical
# How it was run: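 Recombinant polyHis-tagged enzyme expressed in E. coli, purified by chromatography and stored at −80 °C. Reactions were run in air-saturated MOPS (I = 0.1 M), pH 7.0, at 25 °C. Erythro-DGPD substrate concentration was varied, with lignostilbene added at 0, 1, 2, 4 or 10 μM.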
compound,measurement,value
COc1cc(/C=C/c2ccc(O)c(OC)c2)ccc1O [lignostilbene],Ki,0.33 ± 0.03 µM
